Legend:
[1] = Apparent equilibrium constant for DNA binding (G-C); format: ADME
In short: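 Ethidium displacement at pH 7.0 in buffer of 10 mM Na2HPO4, 10 mM NaH2PO4, 1 mM EDTA with 1.26 μM ethidium bromide and 1 μM CT-DNA, [poly(dA-dT)]2 or [poly(dG-dC)]2. Drug stock (~5 mM in DMSO) added serially. Fluorescence read at 20 °C, excitation 546 nm, emission 595 nm. C50 is the mean of three determinations. Kapp = 1.26/C50 × 10^7.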

[2] = organism: Homo sapiens; test: In vitro cytotoxic activity against human colon adenocarcinoma (HT-29).; format: functional
In short: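 HT29 cells were seeded at 2.5 × 10^4 cells/mL of medium and drug solutions were added. Exposure lasted 144 h. IC50 is the drug concentration inhibiting cell growth by 50%. Assays were run in triplicate.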

[3] = tested on: MCF7; test: Percent growth of breast MCF-7 cell line at compound concentration 10e-6 was determined; format: functional, Homo sapiens
In short: (§1)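 Cells in the NCI panel were exposed for 48 h to 10^-8, 10^-6 and 10^-4 or 10^-5 M drug. Growth is given as percent of untreated control (100%). Negative values are the percent of cells killed relative to the initial cell number.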

[4] = tested on: MCF7; test: Percent growth of breast MCF-7 cell line at compound concentration 10e-8 was determined; format: functional, Homo sapiens; in short: as §1
[5] = tested on: MCF7; test: Percent growth of breast MCF-7 cell line at compound concentration 10e-5 was determined; format: functional, Homo sapiens; in short: as §1
[6] = tested on: HCT-116; test: Percent growth of colon HCT116 cell line at compound concentration 10e-5 was determined; format: functional, Homo sapiens; in short: as §1
[7] = tested on: HCT-116; test: Percent growth of colon HCT116 cell line at compound concentration 10e-6 was determined; format: functional, Homo sapiens; in short: as §1
[8] = tested on: HCT-116; test: Percent growth of colon HCT116 cell line at compound concentration 10e-8 was determined; format: functional, Homo sapiens; in short: as §1
[9] = tested on: NCI-H460; test: Percent growth of lung-NSC NCI-H460 cell line at compound concentration 10e-5 was determined; format: functional, Homo sapiens; in short: as §1
[10] = tested on: NCI-H460; test: Percent growth of lung-NSC NCI-H460 cell line at compound concentration 10e-6 was determined; format: functional, Homo sapiens; in short: as §1
[11] = tested on: RPMI-8226; test: Percent growth of leukemia RPMI-8226 cell line at compound concentration 10e-5 was determined; format: functional, Homo sapiens; in short: as §1
[12] = tested on: RPMI-8226; test: Percent growth of leukemia RPMI-8226 cell line at compound concentration 10e-6 was determined; format: functional, Homo sapiens; in short: as §1
[13] = tested on: RPMI-8226; test: Percent growth of leukemia RPMI-8226 cell line at compound concentration 10e-8 was determined; format: functional, Homo sapiens; in short: as §1
[14] = tested on: NCI-H460; test: Percent growth of lung-NSC NCI-H460 cell line at compound concentration 10e-8 was determined; format: functional, Homo sapiens; in short: as §1
[15] = tested on: LOX IMVI; test: Percent growth of melanoma LOX IMVI cell line at compound concentration 10e-5 was determined; format: functional, Homo sapiens; in short: as §1
[16] = tested on: LOX IMVI; test: Percent growth of melanoma LOX IMVI cell line at compound concentration 10e-6 was determined; format: functional, Homo sapiens; in short: as §1
[17] = tested on: LOX IMVI; test: Percent growth of melanoma LOX IMVI cell line at compound concentration 10e-8 was determined; format: functional, Homo sapiens; in short: as §1
[18] = tested on: OVCAR-4; test: Percent growth of ovarian OVCAR-4 cell line at compound concentration 10e-5 was determined; format: functional, Homo sapiens; in short: as §1
[19] = tested on: OVCAR-4; test: Percent growth of ovarian OVCAR-4 cell line at compound concentration 10e-8 was determined; format: functional, Homo sapiens; in short: as §1
[20] = tested on: 786-0; test: Percent growth of renal 786-0 cell line at compound concentration 10e-5 was determined; format: functional, Homo sapiens; in short: as §1
[21] = tested on: 786-0; test: Percent growth of renal 786-0 cell line at compound concentration 10e-6 was determined; format: functional, Homo sapiens; in short: as §1
[22] = tested on: 786-0; test: Percent growth of renal 786-0 cell line at compound concentration 10e-8 was determined; format: functional, Homo sapiens; in short: as §1
[23] = tested on: DU-145; test: Percent growth of prostate DU-145 cell line at compound concentration 10e-5 was determined; format: functional, Homo sapiens; in short: as §1
[24] = tested on: DU-145; test: Percent growth of prostate DU-145 cell line at compound concentration 10e-6 was determined; format: functional, Homo sapiens; in short: as §1
[25] = tested on: DU-145; test: Percent growth of prostate DU-145 cell line at compound concentration 10e-8 was determined; format: functional, Homo sapiens; in short: as §1
[26] = tested on: SNB-19; test: Percent growth of CNS SNB-19 cell line at compound concentration 10e-5 was determined; format: functional, Homo sapiens; in short: as §1
[27] = tested on: SNB-19; test: Percent growth of CNS SNB-19 cell line at compound concentration 10e-6 was determined; format: functional, Homo sapiens; in short: as §1
[28] = tested on: SNB-19; test: Percent growth of CNS SNB-19 cell line at compound concentration 10e-8 was determined; format: functional, Homo sapiens; in short: as §1
[29] = tested on: OVCAR-4; test: Percent growth of ovarian OVCAR-4 cell line at compound concentration 10e-6 was determined; format: functional, Homo sapiens; in short: as §1
[30] = tested on: MCF7; test: Percent growth of breast MCF-7 cell line at compound concentration 10e-4 was determined; format: functional, Homo sapiens; in short: as §1
[31] = tested on: HCT-116; test: Percent growth of colon HCT116 cell line at compound concentration 10e-4 was determined; format: functional, Homo sapiens; in short: as §1
[32] = tested on: NCI-H460; test: Percent growth of lung-NSC NCI-H460 cell line at compound concentration 10e-4 was determined; format: functional, Homo sapiens; in short: as §1
[33] = tested on: RPMI-8226; test: Percent growth of leukemia RPMI-8226 cell line at compound concentration 10e-4 was determined; format: functional, Homo sapiens; in short: as §1
[34] = tested on: LOX IMVI; test: Percent growth of melanoma LOX IMVI cell line at compound concentration 10e-4 was determined; format: functional, Homo sapiens; in short: as §1
[35] = tested on: OVCAR-4; test: Percent growth of ovarian OVCAR-4 cell line at compound concentration 10e-4 was determined; format: functional, Homo sapiens; in short: as §1
[36] = tested on: 786-0; test: Percent growth of renal 786-0 cell line at compound concentration 10e-4 was determined; format: functional, Homo sapiens; in short: as §1
[37] = tested on: DU-145; test: Percent growth of prostate DU-145 cell line at compound concentration 10e-4 was determined; format: functional, Homo sapiens; in short: as §1
[38] = tested on: SNB-19; test: Percent growth of CNS SNB-19 cell line at compound concentration 10e-4 was determined; format: functional, Homo sapiens; in short: as §1

COc1ccc2nc3c(C(=O)NCCN(C)C)ccc(NCCN(C)CCNc4ccc(C(=O)NCCN(C)C)c5nc6ccc(OC)cc6c(O)c45)c3c(O)c2c1
K app [1]: 8.8e+06 M⁻¹
IC50 [2]: 3.3 µM

CN(C)CCNc1ccc(C(=O)NCCN(C)CCNC(=O)c2ccc(NCCN(C)C)c3c(O)c4cc(O)ccc4nc23)c2nc3ccc(O)cc3c(O)c12
IC50 [2]: 8.9 µM

CN(C)CCNc1ccc(C(=O)NCCCN(C)CCCNC(=O)c2ccc(NCCN(C)C)c3cc4ccccc4nc23)c2nc3ccccc3cc12
IC50 [2]: 0.23 µM

CN(C)CCNc1ccc(C(=O)NCCN(C)CCNC(=O)c2ccc(NCCN(C)C)c3cc4ccccc4nc23)c2nc3ccccc3cc12
IC50 [2]: 2 µM

CN(C)CCNC(=O)c1ccc(NCCN(C)CCNc2ccc(C(=O)NCCN(C)C)c3nc4ccccc4c(O)c23)c2c(O)c3ccccc3nc12
K app [1]: 3.8e+07 M⁻¹
IC50 [2]: 0.41 µM

COc1ccc2nc3c(C(=O)NCCN(C)CCNC(=O)c4ccc(NCCN(C)C)c5c(O)c6cc(OC)ccc6nc45)ccc(NCCN(C)C)c3c(O)c2c1
IC50 [2]: 0.89 µM

CN(C)CCNC(=O)c1ccc(NCCCN(C)CCCNc2ccc(C(=O)NCCN(C)C)c3nc4ccccc4c(O)c23)c2c(O)c3ccccc3nc12
K app [1]: 7.5e+07 M⁻¹
Growth [3]: -6%
Growth [4]: 22%
Growth [5]: -86%
Growth [6]: -96%
Growth [7]: -35%
Growth [8]: 20%
IC50 [2]: 0.00043 µM
Growth [9]: -90%
Growth [10]: -52%
Growth [11]: -49%
Growth [12]: -37%
Growth [13]: 16%
Growth [14]: 12%
Growth [15]: -93%
Growth [16]: -65%
Growth [17]: 30%
Growth [18]: -74%
Growth [19]: 46%
Growth [20]: -98%
Growth [21]: -26%
Growth [22]: 30%
Growth [23]: -72%
Growth [24]: -31%
Growth [25]: 11%
Growth [26]: -55%
Growth [27]: -20%
Growth [28]: 38%
Growth [29]: -47%

CN(C)CCNC(=O)c1ccc(NCCCN(C)CCCNc2ccc(C(=O)NCCN(C)C)c3nc4ccccc4cc23)c2cc3ccccc3nc12
K app [1]: 9.4e+07 M⁻¹
IC50 [2]: 0.047 µM

COc1ccc2nc3c(C(=O)NCCCN(C)CCCNC(=O)c4ccc(NCCN(C)C)c5c(O)c6cc(OC)ccc6nc45)ccc(NCCN(C)C)c3c(O)c2c1
Growth [3]: 0%
Growth [4]: 18%
Growth [30]: -85%
Growth [31]: -97%
Growth [7]: -23%
Growth [8]: 17%
IC50 [2]: 0.002 µM
Growth [32]: -90%
Growth [10]: -10%
Growth [33]: -44%
Growth [12]: -36%
Growth [13]: 4%
Growth [14]: 9%
Growth [34]: -73%
Growth [16]: -2%
Growth [17]: 31%
Growth [35]: -96%
Growth [19]: 38%
Growth [36]: -98%
Growth [21]: 1%
Growth [22]: 28%
Growth [37]: -77%
Growth [24]: -25%
Growth [25]: 25%
Growth [38]: -85%
Growth [27]: 3%
Growth [28]: 38%
Growth [29]: -21%

CN(C)CCNC(=O)c1ccc(NCCN(C)C)c2c(O)c3cc([N+](=O)[O-])ccc3nc12
IC50 [2]: 0.19 µM

CN(CCNC(=O)c1ccc(Cl)c2c(O)c3ccccc3nc12)CCNC(=O)c1ccc(Cl)c2c(O)c3ccccc3nc12
IC50 [2]: 5.5 µM

CN(C)CCNC(=O)c1ccc(NCCCN(C)CCCNc2ccc(C(=O)NCCN(C)C)c3nc4ccc(O)cc4c(O)c23)c2c(O)c3cc(O)ccc3nc12
K app [1]: 7.4e+07 M⁻¹
IC50 [2]: 6.9 µM

O=C1c2c(O)ccc(O)c2C(=O)c2c(NCCNCCO)ccc(NCCNCCO)c21 [MITOXANTRONE]
IC50 [2]: 0.01 µM

Source: ChEMBL document CHEMBL1144932, “Design, synthesis, and biological properties of new bis(acridine-4-carboxamides) as anticancer agents” (J Med Chem, 2003)
